Data from ChEMBL document CHEMBL1124666, “Novel linked antiviral and antitumor agents related to netropsin and distamycin: synthesis and biological evaluation” (1989).

How the values were obtained:
[1] = system: Vaccinia virus; assay: Minimum cytotoxic concentration against vaccinia virus embryonic skin muscle cell cultures; type: functional; details: Orthopoxvirus vaccinia
[2] = system: FM3A; assay: Inhibitory effect on the proliferation of murine mammary carcinoma (FM3A) cells; type: functional; details: Mus musculus, read-out: ID50 (the source's name)
[3] = system: P388; assay: Inhibitory effect on the proliferation of murine leukemia (P388) cells; type: functional; details: Mus musculus, read-out: ID50 (the source's name)
[4] = system: Vaccinia virus; assay: (§1) Minimum inhibitory concentration against vaccinia virus in primary rabbit kidney cell cultures of experiment 2; type: functional; details: Orthopoxvirus vaccinia
[5] = system: Vaccinia virus; assay: Minimum inhibitory concentration against vaccinia virus in Vero cell cultures of experiment 2; type: functional; details: Orthopoxvirus vaccinia
[6] = system: Raji; assay: Inhibitory effect on the proliferation of human B lymphoblast (Raji) cells; type: functional; details: read-out: ID50 (the source's name)
[7] = system: Vesicular stomatitis virus; assay: Minimum inhibitory concentration against Vesicular stomatitis virus; type: functional
[8] = system: Human alphaherpesvirus 1; assay: Minimum inhibitory concentration against Herpes simplex virus 1(KOS); type: functional
[9] = system: Vaccinia virus; assay: Minimum cytotoxic concentration against vaccinia virus in primary rabbit kidney cell cultures; type: functional; details: Orthopoxvirus vaccinia
[10] = system: Vaccinia virus; assay: Minimum cytotoxic concentration against vaccinia virus in HeLa cell cultures; type: functional; details: Orthopoxvirus vaccinia
[11] = system: Vaccinia virus; assay: Minimum inhibitory concentration against vaccinia virus embryonic skin muscle cell cultures; type: functional; details: Orthopoxvirus vaccinia
[12] = system: Vaccinia virus; assay: as §1; type: functional, Orthopoxvirus vaccinia
[13] = system: L1210; assay: Inhibitory effect on the proliferation of murine leukemia (L1210) cells; type: functional; details: Mus musculus, read-out: ID50 (the source's name)
[14] = system: Vaccinia virus; assay: Minimum cytotoxic concentration against vaccinia virus in Vero cell cultures; type: functional; details: Orthopoxvirus vaccinia
[15] = system: Vaccinia virus; assay: Minimum inhibitory concentration against vaccinia virus in primary rabbit kidney cell cultures of experiment 1; type: functional; details: Orthopoxvirus vaccinia
[16] = system: Vaccinia virus; assay: Minimum inhibitory concentration against Vaccinia virus; type: functional; details: Orthopoxvirus vaccinia
[17] = Inhibitory effect on the proliferation of human T-lymphoblast (Molt/4F) cells; type: functional; details: read-out: ID50 (the source's name)
[18] = Minimum cytotoxic concentration in primary rabbit kidney (PRK) cell cultures; type: functional, Oryctolagus cuniculus
[19] = system: Vaccinia virus; assay: Minimum inhibitory concentration against vaccinia virus in Vero cell cultures of experiment 1; type: functional; details: Orthopoxvirus vaccinia
[20] = system: Calf thymus DNA; assay: Relative binding constant to calf thymus DNA; type: nucleic-acid assay; details: Bos taurus
How it was run: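 Ethidium displacement: Tris-EDTA buffer pH 8 with 1.3 μM ethidium bromide and calf thymus DNA (1.35 μM final); drug aliquots added, fluorescence read after a few minutes' equilibration (excitation 525 nm, emission 600 nm). Drug level giving 50% fluorescence decrease converted to relative binding constant taking ethidium binding constant as 10^7 M-1.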

[21] = system: Human alphaherpesvirus 2; assay: Minimum inhibitory concentration against Herpes simplex virus 2(G); type: functional
[22] = system: Vaccinia virus; assay: Minimum cytotoxic concentration against HeLa cell cultures; type: functional; details: Orthopoxvirus vaccinia
How it was run: (§2)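 Host cell cultures (primary rabbit kidney, HeLa, Vero, or E6SM embryonic skin-muscle cells, as named) exposed to compound. Minimum cytotoxic concentration taken as the concentration required to cause a microscopically detectable alteration of normal cell morphology.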

[23] = system: P388; assay: Concentration which leads to inhibitory effect on the proliferation of murine leukemia (P388) cells; type: functional; details: Mus musculus, read-out: ID50 (the source's name)
How it was run: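 Murine P388 leukaemia cells grown in Fischer's medium with 10% fetal calf serum. Compounds dissolved in water, or sonicated and given as a suspension if poorly soluble. Cells seeded at 1 × 10^5 per well and grown 72 h at 37 °C in humidified 5% CO2 with drug. Viability read by MTT formazan optical density at 570 nm (reference 630 nm).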

[24] = system: Vaccinia virus; assay: Minimum cytotoxic concentration against primary rabbit kidney cell cultures; type: functional; details: Orthopoxvirus vaccinia; how it was run: as §2
[25] = system: FM3A; assay: Inhibitory effect on the proliferation of murine mammary carcinoma (FM3A ) cells; type: functional; details: Mus musculus, read-out: ID50 (the source's name)
[26] = Inhibition of Moloney Murine Leukemia Associated Reverse Transcriptase; type: functional, Mus musculus
[27] = system: Vaccinia virus; assay: Minimum cytotoxic concentration against embryonic skin muscle cell cultures; type: functional; details: Orthopoxvirus vaccinia; how it was run: as §2
[28] = system: Raji; assay: Inhibitory effect on the proliferation of human B lymphoblast (Raji ) cells; type: functional; details: read-out: ID50 (the source's name)
[29] = system: L1210; assay: Inhibitory effect on the proliferation of murine leukemia (L1210 ) cells; type: functional; details: Mus musculus, read-out: ID50 (the source's name)
[30] = Inhibitory effect on the proliferation of human T-lymphoblast (Molt/4F ) cells; type: functional; details: read-out: ID50 (the source's name)
[31] = system: Vaccinia virus; assay: Minimum cytotoxic concentration against Vero cell cultures; type: functional; details: Orthopoxvirus vaccinia; how it was run: as §2
[32] = system: PRK; assay: Compound was evaluated for the minimum cytotoxic concentration in primary rabbit kidney (PRK) cell cultures; type: functional; details: Oryctolagus cuniculus; how it was run: as §2
[33] = system: Vaccinia virus; assay: Minimum cytotoxic concentration against vaccinia virus against embryonic skin muscle cell cultures; type: functional; details: Orthopoxvirus vaccinia
[34] = system: Vaccinia virus; assay: Minimum inhibitory concentration against vaccinia virus in HeLa cell cultures; type: functional; details: Orthopoxvirus vaccinia
[35] = Orthopoxvirus vaccinia, read-out: MIC

SMILES	IC50 [3] [µg/mL]	MIC [5] [µg/mL]	MIC [7] [µg/mL]	MIC [8] [µg/mL]	MCC [9] [µg/mL]	MCC [10] [µg/mL]	MIC [11] [µg/mL]	MIC [12, 35] [µg/mL]	MCC [14] [µg/mL]	MIC [15] [µg/mL]	MIC [16] [µg/mL]	MCC [18] [µg/mL]	MIC [19] [µg/mL]	Binding constant [20] [M⁻¹]	MIC [21] [µg/mL]	ID50 [26] [µg/mL]	further results
Cl.Cl.Cn1cc(NC(=O)c2cc(NC(=O)Nc3cc(C(=O)Nc4cc(C(=O)NCCC(=N)N)n(C)c4)n(C)c3)cn2C)cc1C(=O)NCCC(=N)N	8	20	> 40	> 10	40	> 40	2	20	> 40	7	7	>40	20	5.6e+07	20		MCC [1]: 100 µg/mL; IC50 [2]: > 100 µg/mL; MIC [4]: 7 µg/mL; IC50 [6]: > 100 µg/mL; IC50 [13]: > 100 µg/mL; IC50 [17]: > 100 µg/mL
Cl.Cl.Cn1cc(NC(=O)CCC(=O)Nc2cc(C(=O)NCCC(=N)N)n(C)c2)cc1C(=O)NCCC(=N)N		> 400	> 100	> 100			70	400		300	20		> 400		> 40	>400	MCC [22]: > 400 µg/mL; IC50 [23]: > 20 µg/mL; MCC [24]: > 400 µg/mL; IC50 [25]: > 100 µg/mL; MCC [27]: > 400 µg/mL; IC50 [28]: > 100 µg/mL; IC50 [29]: > 100 µg/mL; MIC [12]: >400 µg/mL; IC50 [30]: > 100 µg/mL; MCC [31]: > 400 µg/mL; MCC [32]: > 100 µg/mL
Cl.Cl.Cn1cc(NC(=O)c2cc(NC(=O)CCCCCCCCCC(=O)Nc3cc(C(=O)Nc4cc(C(=O)NCCC(=N)N)n(C)c4)n(C)c3)cn2C)cc1C(=O)NCCC(=N)N	18		> 40	> 10	> 40	100	0.2		100	2	2	>40	> 40	1.9e+07	20	10.3	MCC [33]: > 40 µg/mL; MIC [34]: 20 µg/mL
